Assay results reported in ChEMBL document CHEMBL5223168, “Using Imidazo[2,1-b][1,3,4]thiadiazol Skeleton to Design and Synthesize Novel MNK Inhibitors” (ACS Med Chem Lett, 2023).
The source made the active and inactive calls. No cut-off for these calls is given here.

Assays:
MDA-MB-231 [1] = assay: Downregulation of MMP-3 in human MDA-MB-231 cells at 5 uM incubated for 24 hrs by Western blot anlaysis; format: functional, cell-based
Outline: (§1)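 A549 and MDA-MB-231 cells treated 24 h with 5 μM; lysates resolved by SDS-PAGE and immunoblotted for cyclin B1, cyclin D3 and MMP-3.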

MV4-11 = assay: Induction of cell cycle arrest in human MV4-11 cells assessed as decrease in cyclin D3 level at 3 uM incubated for 24 hrs by Western blot analysis
[2] = test system: MAP kinase-interacting kinase MNK1/2 (Mus musculus); assay: Inhibition of MNK in wild type mouse MEF cells assessed as inhibition of eIF4E phosphorylation at 3 uM incubated for 2 hrs by Western blot analysis
[3] = Oral bioavailability in mouse at 50 mg/kg and 25 mg/kg, iv and measured upto 24 hrs; format: ADME, organism-based; settings: in vivo
[4] = Apparent volume of distribution in mouse at 25 mg/kg, iv and measured upto 24 hrs; format: ADME, organism-based; settings: in vivo, read-out: Vz
[5] = Clearance in mouse at 25 mg/kg, iv and measured upto 24 hrs; format: ADME, organism-based; settings: in vivo
mTORC1 (Homo sapiens) = mTORC1 (Homo sapiens) (UniProt P42345+Q8N122+Q9BVC4); assay: Inhibition of mTORC1 in human LNCaP C4-2B cells assessed as inhibition of phosphorylation of rpS6 at Ser240/244 at 5 uM incubated for 2 hrs by Western blot analysis; format: cell-based
Outline: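 C4-2B prostate cancer cells treated with inhibitor; lysates probed by Western blot for p-eIF4E, p-S6K (Thr389), p-rpS6 (Ser240/244) and p-AKT (Ser473).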

[6] = test system: MAP kinase-interacting kinase MNK1/2 (Homo sapiens); assay: Inhibition of MNK in human PC-3 cells assessed as inhibition of eIF4E phosphorylation at 3 uM incubated for 2 hrs by Western blot analysis
A549 [7] = assay: Induction of cell cycle arrest in human A549 cells assessed as decrease in cyclin D3 level at 5 uM incubated for 24 hrs by Western blot analysis; format: functional, cell-based; outline: as §1
[8] = AUC (0-t) in mouse at 50 mg/kg, po and measured upto 24 hrs; format: ADME, organism-based; parameters: dose 50 mg/kg, time < 24 hrs, route po; settings: in vivo
[9] = Toxicity in BALB/C nude mouse xenografted with human A549 cells assessed as body weight loss at 75 to 150 mg/kg, po QD for 14 days; format: organism-based; settings: in vivo, 336 h, dose 75-150 mg/kg, time 14 day
Outline: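 A549 xenografts in nude mice dosed orally once daily at 75 or 150 mg/kg for 14 days; body weight monitored for tolerability, irinotecan 3 mg/kg as positive control group.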

A549 [10] = assay: Induction of cell cycle arrest in human A549 cells assessed as accumulation of cells at S phase at 5 uM incubated for 16 hrs by propidium iodide staining based flow cytometry (Rvb=12.8%); format: functional
A549 [11] = assay: Antiproliferative activity against human A549 cells assessed as reduction in cell viability at 5 uM incubated upto 6 days by trypan blue assay; format: functional, cell-based; settings: time <= 6.0 day
Outline: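 A549 or MDA-MB-231 cells cultured with 5 μM compound for up to 6 days; cell number counted over time; p-eIF4E followed by immunoblot up to 96 h.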

[12] = Half life in mouse at 25 mg/kg, iv and measured upto 24 hrs; format: ADME, organism-based; settings: in vivo
[13] = test system: MAP kinase-interacting kinase MNK1/2 (Homo sapiens); assay: Inhibition of MNK in human A549 cells assessed as reduction in MCP-1 level at 1 to 10 uM incubated for 48 hrs by ELISA; settings: dose 1-10 µM
A549 [14] = assay: Induction of cell cycle arrest in human A549 cells assessed as accumulation of cells at G0/G1 phase at 5 uM incubated for 8 hrs by propidium iodide staining based flow cytometry (Rvb=91.7%); format: functional
A549 [15] = assay: Induction of cell cycle arrest in human A549 cells assessed as decrease in cyclin B1 level at 5 uM incubated for 24 hrs by Western blot analysis; format: functional, cell-based; outline: as §1
[16] = test system: MAP kinase-interacting kinase MNK1/2 (Homo sapiens); assay: Inhibition of MNK in human NCI-H1299 cells assessed as inhibition of eIF4E phosphorylation at 3 uM incubated for 2 hrs by Western blot analysis
[17] = test system: MAP kinase-interacting kinase MNK1/2 (Homo sapiens); assay: Inhibition of MNK in human LNCaP C4-2B cells assessed as inhibition of eIF4E phosphorylation at 5 uM incubated for 2 hrs by Western blot analysis
A549 [18] = assay: Downregulation of MMP-3 in human A549 cells at 5 uM incubated for 24 hrs by Western blot anlaysis; format: functional, cell-based; outline: as §1
[19] = molecular target: Eukaryotic translation initiation factor 4E (Homo sapiens) (UniProt P06730); assay: Inhibition of eIF4E phosphorylation in human MDA-MB-231 cells at 5 uM and measured upto 96 hrs by Western blot analysis; format: cell-based
Outline: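 Cells maintained with compound at 5 μM for up to 6 days for cell counts; eIF4E phosphorylation followed by immunoblot for up to 96 h.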

[20] = test system: MAP kinase-interacting kinase MNK1/2 (Homo sapiens); assay: Inhibition of MNK in human A549 cells assessed as reduction in IL-8 level at 1 to 10 uM incubated for 48 hrs by ELISA; settings: dose 1-10 µM
A549 [21] = assay: Induction of cell cycle arrest in human A549 cells assessed as accumulation of cells at S phase at 5 uM incubated for 20 hrs by propidium iodide staining based flow cytometry (Rvb=13.6%); format: functional
[22] = Tmax in mouse at 25 mg/kg, iv and measured upto 24 hrs; format: ADME, organism-based; settings: in vivo
[23] = molecular target: Mitogen-activated protein kinase 8 (Homo sapiens) (UniProt P45983); assay: Inhibition of JNK1 (unknown origin) at 3 uM in presence of ATP by kinase assay
A549 [24] = assay: Antimigratory activity against human A549 cells assessed as inhibition of cell migration at 5 uM and measured upto 24 hrs by scratch wound healing assay; format: functional, cell-based
Outline: (§2)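 Scratch wound-healing: A549 or MDA-MB-231 monolayers wounded, then exposed to 5 μM compound or DMSO; wound imaged at 6 and 24 h; percentage change in wound area quantified by image analysis at each time point.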

MDA-MB-231 [25] = assay: Antimigratory activity against human MDA-MB-231 cells assessed as inhibition of cell migration at 5 uM and measured upto 24 hrs by scratch wound healing assay; format: functional, cell-based; outline: as §2
A549 [26] = assay: Induction of cell cycle arrest in human A549 cells assessed as accumulation of cells at G0/G1 phase at 5 uM incubated for 16 hrs by propidium iodide staining based flow cytometry (Rvb=75.4%); format: functional
[27] = molecular target: Mitogen-activated protein kinase 9 (Homo sapiens) (UniProt P45984); assay: Inhibition of JNK2 (unknown origin) at 3 uM in presence of ATP by kinase assay
[28] = Cmax in mouse at 50 mg/kg, po and measured upto 24 hrs; format: ADME, organism-based; parameters: dose 50 mg/kg, time < 24 hrs, route po; settings: in vivo

Mitogen-activated protein kinase 9 (Homo sapiens), sequence (P45984 whole entry, looked up): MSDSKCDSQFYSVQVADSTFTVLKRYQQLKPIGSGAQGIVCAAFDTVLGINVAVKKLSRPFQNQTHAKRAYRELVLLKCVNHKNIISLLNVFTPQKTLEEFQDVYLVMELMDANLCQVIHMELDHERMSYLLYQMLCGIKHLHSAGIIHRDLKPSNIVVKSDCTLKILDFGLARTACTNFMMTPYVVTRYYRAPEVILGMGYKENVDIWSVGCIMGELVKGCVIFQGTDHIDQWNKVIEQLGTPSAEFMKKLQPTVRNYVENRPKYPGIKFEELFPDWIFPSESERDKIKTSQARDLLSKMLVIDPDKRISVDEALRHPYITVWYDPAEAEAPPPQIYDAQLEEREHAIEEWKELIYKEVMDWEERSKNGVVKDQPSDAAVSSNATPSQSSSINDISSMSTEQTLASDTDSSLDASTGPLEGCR
Eukaryotic translation initiation factor 4E (Homo sapiens), sequence (P06730 whole entry): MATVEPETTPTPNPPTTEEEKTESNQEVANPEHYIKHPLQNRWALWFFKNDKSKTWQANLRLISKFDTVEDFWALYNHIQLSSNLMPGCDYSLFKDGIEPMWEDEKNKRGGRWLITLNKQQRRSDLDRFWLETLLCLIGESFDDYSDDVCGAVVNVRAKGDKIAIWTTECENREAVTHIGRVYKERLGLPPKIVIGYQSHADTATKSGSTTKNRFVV
Mitogen-activated protein kinase 8 (Homo sapiens), sequence (P45983 whole entry): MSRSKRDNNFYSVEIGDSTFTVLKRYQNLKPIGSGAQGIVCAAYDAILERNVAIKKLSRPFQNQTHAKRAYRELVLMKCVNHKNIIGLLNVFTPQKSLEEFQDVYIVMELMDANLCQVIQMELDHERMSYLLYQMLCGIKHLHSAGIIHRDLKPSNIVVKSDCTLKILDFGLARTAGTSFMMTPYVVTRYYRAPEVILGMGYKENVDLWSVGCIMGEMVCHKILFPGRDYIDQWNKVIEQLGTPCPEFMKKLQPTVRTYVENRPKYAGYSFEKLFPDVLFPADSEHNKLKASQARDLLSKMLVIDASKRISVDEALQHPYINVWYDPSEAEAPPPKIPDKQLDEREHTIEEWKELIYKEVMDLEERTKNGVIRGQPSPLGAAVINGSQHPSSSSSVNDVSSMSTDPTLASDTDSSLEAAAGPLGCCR
mTORC1 (Homo sapiens), sequence (Q8N122 whole entry, looked up, other chains not shown): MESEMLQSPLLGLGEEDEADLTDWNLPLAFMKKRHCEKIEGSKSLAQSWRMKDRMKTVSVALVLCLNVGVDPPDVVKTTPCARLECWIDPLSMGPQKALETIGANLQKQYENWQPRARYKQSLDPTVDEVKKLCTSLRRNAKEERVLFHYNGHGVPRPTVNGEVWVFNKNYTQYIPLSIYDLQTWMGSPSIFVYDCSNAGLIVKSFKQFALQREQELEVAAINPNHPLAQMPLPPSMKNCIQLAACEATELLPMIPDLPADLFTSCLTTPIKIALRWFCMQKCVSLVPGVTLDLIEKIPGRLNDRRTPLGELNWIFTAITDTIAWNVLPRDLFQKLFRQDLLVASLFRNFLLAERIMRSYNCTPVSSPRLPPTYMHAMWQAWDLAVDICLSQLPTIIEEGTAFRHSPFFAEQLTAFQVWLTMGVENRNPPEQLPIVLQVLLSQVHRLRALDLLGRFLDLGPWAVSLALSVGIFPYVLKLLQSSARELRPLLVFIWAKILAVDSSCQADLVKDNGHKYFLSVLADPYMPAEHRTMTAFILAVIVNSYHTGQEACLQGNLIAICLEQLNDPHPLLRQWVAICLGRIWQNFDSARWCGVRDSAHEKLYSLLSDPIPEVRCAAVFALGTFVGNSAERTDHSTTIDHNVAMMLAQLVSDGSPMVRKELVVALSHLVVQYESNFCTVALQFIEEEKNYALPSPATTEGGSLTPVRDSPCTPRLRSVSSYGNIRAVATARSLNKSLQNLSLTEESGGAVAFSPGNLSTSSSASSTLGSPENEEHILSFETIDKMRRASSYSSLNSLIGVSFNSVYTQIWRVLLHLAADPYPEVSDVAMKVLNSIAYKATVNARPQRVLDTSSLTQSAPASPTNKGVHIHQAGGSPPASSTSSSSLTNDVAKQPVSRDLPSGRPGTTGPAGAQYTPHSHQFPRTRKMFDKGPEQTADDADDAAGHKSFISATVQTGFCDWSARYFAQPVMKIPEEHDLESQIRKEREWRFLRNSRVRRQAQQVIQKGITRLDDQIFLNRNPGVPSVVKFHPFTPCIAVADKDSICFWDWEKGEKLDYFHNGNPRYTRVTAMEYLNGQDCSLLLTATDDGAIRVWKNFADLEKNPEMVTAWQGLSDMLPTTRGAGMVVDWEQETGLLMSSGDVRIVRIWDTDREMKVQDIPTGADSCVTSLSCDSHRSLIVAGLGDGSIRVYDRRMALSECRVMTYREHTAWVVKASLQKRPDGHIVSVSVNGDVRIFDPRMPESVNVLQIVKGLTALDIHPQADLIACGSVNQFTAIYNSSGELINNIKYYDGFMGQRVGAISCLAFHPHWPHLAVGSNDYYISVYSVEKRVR
mTORC1 (Homo sapiens), sequence (Q9BVC4 whole entry, looked up, other chains not shown): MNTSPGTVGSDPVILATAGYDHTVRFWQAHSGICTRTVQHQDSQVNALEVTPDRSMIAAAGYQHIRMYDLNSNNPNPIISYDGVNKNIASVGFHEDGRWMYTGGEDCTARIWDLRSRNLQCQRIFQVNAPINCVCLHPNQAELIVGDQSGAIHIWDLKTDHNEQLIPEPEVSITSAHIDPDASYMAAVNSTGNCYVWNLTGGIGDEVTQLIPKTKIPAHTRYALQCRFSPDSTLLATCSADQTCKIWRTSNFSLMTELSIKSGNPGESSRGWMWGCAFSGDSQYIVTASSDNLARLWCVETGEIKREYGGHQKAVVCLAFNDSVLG

inhibition [2]: Active | bioavailability [3]: 60.9% | Vd [4]: 1.52 L/kg | clearance [5]: 5.13 mL/min/kg | inhibition (mTORC1 (Homo sapiens)): inactive | inhibition [6]: Active | AUC(0-t) at 24 h [8]: 98500 ng·h/mL | half-life [12]: 3.4 h | inhibition [13]: Active | inhibition [16]: Active | inhibition [17]: Active | inhibition [19]: Active | inhibition [20]: Active | Tmax [22]: 4.8 min | inhibition [23]: Active | inhibition [27]: Active | Cmax [28]: 17200 ng/mL
SMILES: CN1CCN(C(=O)c2ccc(-c3nn4c(-c5ccc(C#N)cc5)cnc4s3)cc2)CC1
Activity (MDA-MB-231 [1]): Active | Activity (MV4-11): Active | Activity (A549 [7]): Active | Activity [9]: < 10% | Activity (A549 [10]): 5.2% | Activity (A549 [11]): Active | Activity (A549 [14]): 88.2% | Activity (A549 [15]): Active | Activity (A549 [18]): Active | Activity (A549 [21]): 3.3% | Activity (A549 [24]): Active | Activity (MDA-MB-231 [25]): Active | Activity (A549 [26]): 89.6%
